Data as given in the EternaBench riboswitch data.

Test system: MS2 coat protein
Test: apparent Kd, MS2 coat protein; higher = weaker binding; RNA-MaP array; FMN 200 µM where present
How it was run: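 The apparent Kd is reported as the median of filtered per-cluster binding-curve fits. To get these curves, designs transcribed by stalled E. coli RNA polymerase on Illumina sequencing-chip clusters were titrated with SNAP-549-labelled MS2 coat protein from 0.7 or 1.5 nM, doubling to 3 µM. Titrations were run without and then with constant ligand in 100 mM Tris-HCl pH 7.5, 80 mM KCl, 4 mM MgCl2, BSA, DTT, yeast tRNA and Tween-20, and green signal was normalised to red-channel RNA signal and control-cluster median Fmax.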

[1] = designed as: ON switch for flavin mononucleotide, no ligand
[2] = ligand present: flavin mononucleotide, designed as: ON switch for flavin mononucleotide
[3] = designed as: OFF switch for flavin mononucleotide, no ligand
[4] = ligand present: flavin mononucleotide, designed as: OFF switch for flavin mononucleotide

| Sequence | apparent Kd [1] | apparent Kd [2] | apparent Kd [3] | apparent Kd [4] |
| --- | --- | --- | --- | --- |
| AACAUACAUGAGGAUCACCCAUGUUCCGGCAGGACAGGAUAUACAUCGAAAGUGUUAUAAGUAGAAGGGUCAUAAA | 77.8 nM | 71.2 nM | – | – |
| AACAUGAGGAUCACCCAUGUCCCACCAGAAGGCUGGCGGUGGUGGUAAAGGCCACGACAAAUAACAGAGGAUAUGGUGAAUGCA | 84.6 nM | 18.8 nM | – | – |
| AACAUGUCAGGAUAUGACUAAGGUGCUCGGUUGAGCCCUUAUCAGAAGGGACAUGAGGAUCACCCAUGUUCCGA | – | – | 17.8 nM | 21.1 nM |
| AACAUGUGAGGAUAUUGAUUGGAGACGUGGAGACCGCUAAUUAAGAAGGUACAUGAGGAUCACCCAUGUCCCAU | – | – | 215 nM | 231 nM |
| AACCGACAUGAGGAUCACCCAUGUCAGGAUAUGGACUGACACCGAAAGGGUGGCGGAACCAGAAGGGACUGGGC | – | – | 36.3 nM | 96.5 nM |
| AACCGCGACCGGCCUGGCACGUCGAGAAGGGUACGUGACCUGCUUUACAUGAGGAUCACCCAUGUACAGGAUAUCGAAUAGCCG | – | – | 5.97 nM | 8.4 nM |
| AACCUAAAACAGAAGGCCAGCUACAUGAGGAUCACCCAUGUCGAAUCAUGGAGGAUAUGUUGUAAUUUACUCGCAGAUGAGUGC | – | 5.92 nM | – | – |
| AACCUGGUAAAUAAACUCAAUUACAUGAGGAUCACCCAUGUAUAGGAUAUGCAGUGGAAUACACUGCAGAAGGAUACAUCCAGG | – | – | 18 nM | 60.9 nM |
| AACGACUUAGGAUAUACAUGAGGAUCACCCAUGUUCAAAUCGUGGGUCAGGUGAGAAGGUAGAAGGAAGUCACU | – | – | 33.6 nM | 93.7 nM |
| AACGAGCAGUAGAAGGCGUGUCUACGGACAUGAGGAUCACCCAUGUUGUGACUCCGAAAGGAGCGCGAGGAUAUACUGCUCAAA | 10.3 nM | 6.57 nM | – | – |
| AACGAUCUAGGAUAUACAUGAGGAUCACCCAUGUAAGAGCCCAAACCAGGCUCCCUCUGUAGAAGGAGGUCAAA | – | – | – | 50.9 nM |
| AACGCAUGUGGAGGAUAUGCAGUUAACAUAAGCGCAGAAGGCCACAUGAGGAUCACCCAUGUCCGGCAUUAGCCGAUGUUGAUC | – | – | 509 nM | 114 nM |
| AACUAGUGAGGAUAUACAUGAGGAUCACCCAUGUACGUCGUGGGUAGAAAACAAGUCAGUAGAAGGUGCUAGAC | – | – | 157 nM | 248 nM |
| AACUUCCCGUCAGGAUAUCGCCGUAGGUCCUCGGGUCUCGCCGUCAUACAUGAGGAUCACCCAUGUGAGAAGGGACGGGAUUCA | – | – | 21.8 nM | 117 nM |
| AAGAAAGAGCGAGGAUAUGCGAUAAAAUAAUAAGCAGAAGGUGCAUAACAUGAGGAUCACCCAUGUUGUUGUCAUGUCAAGAUU | – | – | 14.2 nM | 18.2 nM |
| AAGAAGAACGCAGGAUAUCUCACCCAUGUAAGAAGAGAAGGGCGACAUGAGGAUCACCCAUGUCAACAUGAGGAUCACCCAUGU | – | – | 59.6 nM | 88.9 nM |
| AAGAAGUCAGGAUAUCCAUGGCGGCACUUGCGUGGUGGCGUGGAGAAGGGACAUGAGGAUCACCCAUGUAAAGU | – | – | 49 nM | 44.6 nM |
| AAGAAGUCAGGAUAUGCAUGGCGGGACUUGCGUCGUGGCGUGCAGAAGGGACAUGAGGAUCACCCAUGUAAAGA | – | – | 49.4 nM | 41.7 nM |
| AAGAAGUCAGGAUAUGCAUGGCGGGACUUGCGUCGUGGCGUGCAGAAGGGACAUGAGGAUCACCCAUGUAAAGG | – | – | 151 nM | 180 nM |

| Sequence | apparent Kd [1] | apparent Kd [2] | apparent Kd [3] | apparent Kd [4] |
| --- | --- | --- | --- | --- |
| AAGAAGUCAGGAUAUGCAUGGCGGGACUUGCGUCGUGGCGUGCAGAAGGGACAUGAGGAUCACCCAUGUGGAGU | – | – | 155 nM | 241 nM |
| AAGAAGUGAGGAUAUGCUGCUCGUCACUUGCGUGAUGAGUAGCAGAAGGCACAUGAGGAUCACCCAUGUGGAAG | – | – | 33.9 nM | 47.8 nM |
| AAGAAGUGAGGAUAUGGCCGGGUCCCUGGGUUUGGACCCGGCCAGAAGGCACAUGAGGAUCACCCAUGUAAGAA | – | – | 24 nM | 46.3 nM |
| AAGAAGUUAGGAUAUGCUGCUCGUCACAAAAGUGAUGAGUAGCAGAAGGAACAUGAGGAUCACCCAUGUAAAGA | – | – | 32.3 nM | 22.9 nM |
| AAGAAUAGAAAGAUUAAUAUGAAUACAUGAGGAUCACCCAUGUAGGAUAUCGACGUCAAUGACGUCGAGAAGGACAAAAUAAAU | – | – | 9.44 nM | 9.55 nM |
| AAGAAUAGAAAGAUUAAUAUGAAUACAUGAGGAUCACCCAUGUAGGAUAUGCAGCUGAAUCAGCUGCAGAAGGACAAAAUAAAU | – | – | 9.15 nM | 9.08 nM |
| AAGACAUGAGGAUCACCCAUGUAAAGACCGGUCGAUCAAGGUGAGGAUAUACAAUAAUUGAUAGGGUAGAAGGCACUGGGUUGA | 286 nM | 148 nM | – | – |
| AAGAGGUGAGGAUAUCGAAGAAGAAGAAGAAGAAGAAGAAACGAGAAGGCACAUGAGGAUCACCCAUGUAAGAA | – | – | 22.5 nM | 19.9 nM |
| AAGAGUGCAGGAUAUACUUGGUAGGGUAAGAUGAGUGAGUGACAUGAGGAUCACCCAUGUAGAAGGGCAGAGAG | – | – | 121 nM | 132 nM |
| AAGAUACUUACAGGAUAUAGGGCAUAGGGUGCCCUAGAAGGGUGAACAUGAGGAUCACCCAUGUAUGUAUCAGAUUAGAAGGCA | 53.3 nM | 41.8 nM | – | – |
| AAGCGCGUAGGAUAUACAUGAGGAUCACCCAUGUGAGGAGGGAGUUGGAGGUGUGGAAGUAGAAGGACGGAGUG | – | – | 48.1 nM | 37.6 nM |
| AAGCUUGAUCCUCGUGUAUACAUGAGGAUCACCCAUGUGACGCAGGAUAUAGGCGUGUUAGUAGCCUAGAAGGGCGAGCAGCGA | – | – | 128 nM | 73.5 nM |
| AAGGAAACCACAGGAUAUGGCUAGCAUAGCUAGCCAGAAGGGUGGUCGAAACCAUGUAAAUACAUGAGGAUCACCCAUGUGUCC | 189 nM | 271 nM | – | – |
| AAGGAACAUGAGGAUCACCCAUGUGAGGAUAUGUGAGAAGGAUUUGAGAAGGAGAGGGACAGAAGGCACUAGGA | – | – | 46.9 nM | 41.8 nM |
| AAGGAGUCAGGAUAUGCUGCUCGUCACUUGCGUGAUGAGUAGCAGAAGGGACAUGAGGAUCACCCAUGUAAAGA | – | – | 51.2 nM | 61.4 nM |
| AAGGCCUAUUCCAGGACUAUCGUACUAGAAGGGUGACCUGACAUGAGGAUCACCCAUGUACGGGCACAGGAUAUAGAUGAAAGG | 50.1 nM | 11.3 nM | – | – |
| AAGGGUUGUGAGGAUAUGGCUUACCAAUUGGUACCAGAAGGCGCUACAUGAGGAUCACCCAUGUGGGUCGUCCC | – | – | 51.8 nM | 82.9 nM |
| AAGGUAUACUGAGGAUAUCCGUGGGUAUAUGGGUCUAGGAACAUGAGGAUCACCCAUGUUCCCUAGGAGAAGGCAGGACAUUAA | – | – | 25 nM | 33.6 nM |
| AAGGUGAGUCAAGGAUAUCCGGGCUGAAUGCCAGGAGAAGGUGACAUGAGGAUCACCCAUGUCUCUCCGAGCAUGGUAUUCUCA | – | – | 148 nM | 138 nM |

| Sequence | apparent Kd [1] | apparent Kd [2] | apparent Kd [3] | apparent Kd [4] |
| --- | --- | --- | --- | --- |
| AAGUAGAACGUAGGAUAUCAAUGAGGAUCACCCUGAGAAGGACGUGAGGACAUGAGGAUCACCCAUGUGGAUCACCCAUGUCAU | – | – | 157 nM | 132 nM |
| AAGUCAGCAGGAUAUGCGAUGGUGGGCUAGGUAGCUUGCCCACAUGAGGAUCACCCAUGUAGAAGGGCUGGCUA | – | – | 72 nM | 48.7 nM |
| AAGUCGAGCGUGAGGAUAUCGUCCGGACGACCGAACGAGAAGGCACAUGAGGAUCACCCAUGUGAUUCAGCUCA | – | – | 19 nM | 70.5 nM |
| AAGUCGUGAGGAUAUACAUGCAUAUACAUUUAUGUAAAACUACAUGAGGAUCACCCAUGUAGAAGGCACGAAUA | – | – | 17.6 nM | 16.1 nM |
| AAGUCUGGAUGAGGAUAUCAGCUGUAACUGGCGUCGACAUGAGGAUCACCCAUGUUGCUAUAGGGUGAGAAGGCAUUUGGGCAA | 43.1 nM | 28.8 nM | – | – |
| AAGUUUGUACGAGGAUAUCAAUUGUUUCUAAAUUCAACAUGAGGAUCACCCAUGUAACAAUGGAGUGAGAAGGCGUGUGGGCAA | 214 nM | 203 nM | – | – |
| AAUAAACACACAGGAUAUAGCAUCGUCGUUGCGAACUUAGCGACGUCGAUGCUAGAAGGGUGAAAACAUGAGGAUCACCCAUGU | 80.9 nM | 20.1 nM | – | – |
| AAUAAACUCACAGGAUAUAGCAUAGGUCGCGUGAACUUACAGGCGACUAUGCUAGAAGGGUGACCACAUGAGGAUCACCCAUGU | 734 nM | 145 nM | – | – |
| AAUAACAGAGGAUAUACUAUUUUAUGUAUUUAUUAUUUUAAACAUGAGGAUCACCCAUGUAGAAGGCUGAGUAA | – | – | 23.8 nM | 21.3 nM |
| AAUAACAGAGGAUAUACUAUUUUAUGUAUUUAUUAUUUUAAACAUGAGGAUCACCCAUGUAGAAGGCUGAUUAA | – | – | 28.1 nM | 30.4 nM |
| AAUAACAGAGGAUAUACUAUUUUAUGUGUUUGUUGUUUUAAACAUGAGGAUCACCCAUGUAGAAGGCUGAUUAA | – | – | 32.7 nM | 38.8 nM |
| AAUAACAGAGGAUAUACUGUUUUAUGUAUUUAUUAUUUUAAACAUGAGGAUCACCCAUGUAGAAGGCUGAAUAA | – | – | 21.9 nM | 18.6 nM |
| AAUAACAGAGGAUAUACUGUUUUAUGUGUUUAUUGUUUUAAACAUGAGGAUCACCCAUGUAGAAGGCUGAGUAA | – | – | 38.9 nM | 39 nM |
| AAUAACAGAGGAUAUGCAAAAAUAAGCGGAAACGCAAGAAAACAUGAGGAUCACCCAUGUAGAAGGCUGGAUAA | – | – | 23.6 nM | 17.6 nM |
| AAUAAUAAUGUCAGGAUAUCUAGAGCUUCGGCUCUAGAGAAGGGACAUGAGGAUCACCCAUGUCACUCAAUAAU | – | – | 16.2 nM | 27.2 nM |
| AAUAAUCAGUAAGGAUAUACUAGCGAUUAGCUUGUAGAAGGUACAGUCUUAUGUAUAACAUGUUAACAUGAGGAUCACCCAUGU | 62.9 nM | 33.3 nM | – | – |
| AAUACAAAUAGUCAGGAUAUCAAAAAUAAGACAUGAGGAUCACCCAUGUAAUAAGUAAAAGUAAAUGAGAAGGGACAGGGUGAAA | 168 nM | 266 nM | – | – |
| AAUAGUGGAGGAUAUACAUGAGGAUCACCCAUGUAGAAAGGAAGUGUAUAUAUGGCGUGUAGAAGGCCAAAUAA | – | – | 36.4 nM | 34.1 nM |
